Screening data (PubChem BioAssay)
In the library only some 4.2% were active in any assay of this set; here they are far more common.
PfM18AAP inh: blocks P. falciparum M18 aspartyl aminopeptidase; recombinant PfM18AAP, H-Glu-NHMec fluorogenic cleavage; inhibition, % at 7.35 µM; 290,000 compounds, 1.2% hits;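 active = inhibition above the campaign mean inhibition over all tested compounds plus 3 SD, cut at about 28% in these data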;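 note: 0% = plate median of test compound wells and 100% = 2 mM ZnCl2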
SENP1 inh: SENP1 (human) catalytic domain inhibition; recombinant SENP1 catalytic domain, CyPet-SUMO1-YPet FRET cleavage; Q9P0U3; 360,000 compounds, 0.21% hits; inhibition, % at 10 µM;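 active = inhibition at least 30% at 10 µM, raw YFP signal under a set limit, fluorescence ratio 0.5 to 1.5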;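 note: 0% = enzyme with DMSO and 100% = no enzyme wells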
Target sequence (Q9P0U3 419-644 limits assumed): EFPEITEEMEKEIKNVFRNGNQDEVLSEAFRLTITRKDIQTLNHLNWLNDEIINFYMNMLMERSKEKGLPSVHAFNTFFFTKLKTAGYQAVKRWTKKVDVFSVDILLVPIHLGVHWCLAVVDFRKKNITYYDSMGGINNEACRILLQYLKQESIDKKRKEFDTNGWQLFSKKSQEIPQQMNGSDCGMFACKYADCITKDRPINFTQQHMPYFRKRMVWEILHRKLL
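Assay system: hSENP1 catalytic domain, recombinant. Amount: SENP1 enzyme, 20 pM final. Schedule: 50 min reaction, RT, dark. Technique: FRET, CFP and YFP emission. Control set: no-enzyme wells low, DMSO-plus-enzyme wells high control.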
HDAC3 inhib: blocks human histone deacetylase 3; inhibition, % at 8.3 µM; recombinant HDAC3, fluorogenic peptide/trypsin coupled, fluorescence; O15379; 320,000 compounds, 0.15% hits; in the data active = inhibition above about 26%, passing the limit was not always enough; inconclusive = no clear call, values can overlap the other calls
Target sequence (O15379 whole entry, looked up): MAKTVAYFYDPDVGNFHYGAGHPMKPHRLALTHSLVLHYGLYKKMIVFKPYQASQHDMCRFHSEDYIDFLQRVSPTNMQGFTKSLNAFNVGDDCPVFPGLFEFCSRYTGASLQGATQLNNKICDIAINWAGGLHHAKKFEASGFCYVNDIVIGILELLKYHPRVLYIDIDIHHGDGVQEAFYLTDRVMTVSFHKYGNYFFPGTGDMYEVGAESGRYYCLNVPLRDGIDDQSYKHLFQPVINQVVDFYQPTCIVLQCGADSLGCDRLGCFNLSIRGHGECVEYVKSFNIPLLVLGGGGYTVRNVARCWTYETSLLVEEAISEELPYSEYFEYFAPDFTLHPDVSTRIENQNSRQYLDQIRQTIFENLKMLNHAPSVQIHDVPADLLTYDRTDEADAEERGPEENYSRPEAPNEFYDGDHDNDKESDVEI
GAA850 FXN act: frataxin GAA850 promoter activation | HEK293 lucGAA850 FXN promoter luciferase reporter, 24 h; percent of 10 µM SAHA response | 360,000 compounds, 0.56% hits | activation, % at 6 µM;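 active = activation above the average of all compounds screened plus 3 SD, cutoff fixed separately per campaign, cut at about 7.5% in these data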;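 note: 0% = DMSO wells and 100% = 10 µM SAHA wells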
AHR activator: activators of human aryl hydrocarbon receptor; 320,000 compounds, 2.5% hits; P35869; AHR-responsive luciferase reporter cells, luminescence; AID 2796; activation, % at 5 µM; in the data active = activation above about 47%;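 note: 0% = vehicle wells and 100% = reference agonist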
Fh CTSL1 inh: blocks F. hepatica cathepsin L1 in PFM18AAP counter-screen; recombinant F. hepatica cathepsin L1, Z-Leu-Arg-MCA fluorescence; inhibition, % at 5.96 µM; 300,000 compounds, 0.49% hits;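 active = inhibition above the mean of all tested compounds plus 3 SD, set per screening campaign, cut at about 17% in these data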;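 note: 0% = plate median of test compound wells and 100% = 1 µM Z-Phe-Ala-diazomethylketone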
Numbers without * were called inactive; ? = inconclusive; · = no result given.

SMILES | PfM18AAP inh | SENP1 inh | HDAC3 inhib | GAA850 FXN act | AHR activator | Fh CTSL1 inh
COc1ccc(NC(=O)Nc2c(O)ccc3ccccc23)cc1 | · | -5.7 | -0.9 | 5.0 | 67.4* | -1.6
Nc1cccnc1Sc1cc(Cl)c(Cl)cc1Cl | -13.2 | -3.1 | 1.0 | 0.5 | 59.5* | -7.0
Nc1nonc1NN=C1CCCCC1 | 30.7* | 1.8 | 3.0 | 0.2 | 1.0 | -3.3
CC(=O)c1ccc(N2CCN(C(=O)C3CCC3)CC2)cc1 | 2.1 | 0.3 | 6.4 | 5.4 | 0.2 | 0.4
COCCNC(=O)C1CCCN(C(=O)c2ccnc(Cl)c2)CC1 (centres undefined) | · | 0.0 | · | 0.8 | · | ·
COc1cccc(NC(=O)c2oc3ccccc3c2NC(=O)C2CC2)c1 | -4.6 | 1.8 | -3.5 | 0.7 | 11.9 | 2.4
Cc1ccc(-c2nc3ncccc3o2)cc1N | -0.8 | 0.4 | -3.5 | 5.3 | 67.4* | -5.8
Cc1cc(O)ccc1NC(=S)NC(=O)c1cncc(Br)c1 | 13.8 | 0.8 | -0.2 | 0.0 | 60.2* | -2.5
COc1ccc(N(CC(=O)Nc2ccc3c(c2)OCO3)S(=O)(=O)c2ccccc2)cc1OC | 3.3 | 0.9 | 3.0 | -1.6 | 49.9* | 1.3
O=C(Nc1ccccc1C(=O)Nc1ccc2c(c1)OCO2)c1ccco1 | 0.0 | 1.1 | 0.2 | 2.3 | 47.3* | -4.2
CCN1CCN(C(=S)c2ccc(O)cc2)CC1 | 47.1* | 1.3 | 7.0 | -0.3 | 1.3 | 0.2
CC(C)Nc1ncnc2c1ncn2[C@H]1CN(CCN2CCOCC2)C[C@@H](CO)O1 | · | 0.1 | · | 2.0 | · | ·
COc1ccc(N2CCN(C(=O)CNC(=O)c3ccco3)CC2)cc1 | -1.9 | -0.1 | · | 1.2 | -0.1 | -1.9
COc1ccccc1N/C=C(\C#N)c1nc2ccccc2[nH]1 | 2.8 | -105.6 | 6.2 | 4.5 | 70.0* | 3.4
C[C@H](CO)N1C[C@H](C)[C@@H](CN(C)S(=O)(=O)c2ccccc2)Oc2ccc(NC(=O)NC3CCCCC3)cc2C1=O | · | 2.0 | 8.2 | 1.0 | -1.5 | ·
CCCCc1cc(C(=O)Cc2ccccn2)c(O)cc1O | -9.5 | -15.4 | 9.5 | 0.2 | 33.5 | 0.4
CCOc1ccc(C2C=C(c3ccc(F)cc3)Nc3ncnn32)cc1 (centres undefined) | 10.5 | -0.9 | 3.0 | 4.6 | 62.7* | -2.1
CCC(C(=O)OCC(=O)N1CCN(S(=O)(=O)c2ccc(C)cc2C)CC1)c1ccccc1 (centres undefined) | · | 1.5 | 4.2 | -0.8 | 0.8 | ·
C=CCNc1nc(-c2sc(NC(=O)CC)nc2C)cs1 | -3.1 | -0.7 | 5.1 | -0.6 | 69.6* | 3.1
O=C(Nc1ccccc1F)c1coc(=O)c(Br)c1 | 5.2 | -5.5 | -0.6 | 2.1 | -1.7 | 6.2
COc1ccc(NC(=O)CN2CCC(Cc3ccccc3)CC2)cc1S(=O)(=O)N1CCOCC1 | -13.4 | -0.2 | -4.9 | 1.6 | 1.6 | 2.4
Cc1ccsc1/C=N/N1CCN(c2ccccc2)CC1 | -4.2 | 0.7 | -1.4 | 7.8* | 32.4 | -2.2
O=C(COc1ccccc1F)Nc1nnc(C2CCCC2)s1 | 1.5 | -0.3 | 5.0 | 0.0 | -0.5 | -0.7
Oc1[nH]c(=S)sc1C=C1N=c2ccccc2=N1 | 22.7 | -15.0 | -1.7 | 2.8 | 20.5 | 4.2
CC(C)CNc1ncnc2c1ncn2[C@H]1CN(Cc2ccc3c(c2)OCO3)C[C@@H](CO)O1 | · | 2.6 | · | -1.5 | · | ·
SMILES | PfM18AAP inh | SENP1 inh | HDAC3 inhib | GAA850 FXN act | AHR activator | Fh CTSL1 inh
Nc1nc(SCc2ccc(Br)cc2)c2ncn(C3OC(CO)C(O)C3O)c2n1 (centres undefined) | · | 0.8 | · | 1.6 | · | ·
CCc1ccc2nc(SCC(=O)N3CC(=O)Nc4ccccc43)c(C#N)cc2c1 | 8.9 | 31.8* | -1.1 | -3.2 | 32.0 | -0.9
CCOc1ccccc1NC(=O)c1ccc(C(=O)Nc2ccccc2OCC)nc1 | 1.7 | -17.2 | 2.7 | -0.3 | 72.0* | 0.9
COc1ccccc1NC(=O)c1oc2ccc(C)cc2c1C | 0.0 | -1.0 | 2.1 | 2.4 | 60.5* | -1.1
COC(=O)N1CCCCC1c1cc(C(=O)NCc2cccnc2)no1 (centres undefined) | · | -1.0 | · | 0.9 | · | ·
Cn1nccc1C(=O)N/N=C/c1c(O)ccc2ccccc12 | 28.2* | -20.3 | 2.0 | -11.6 | 2.7 | -4.4
Cc1ccc(C=Nc2ccccc2C(N)=O)s1 | -8.8 | 3.1 | -9.0 | 2.9 | 54.6* | -0.8
COCCNC(=O)CSc1nc2ccccc2c(=O)n1CCC(=O)NCCc1ccc(OC)c(OC)c1 | -2.5 | -0.2 | 1.3 | 0.3 | 0.2 | -2.7
Fc1ccc2[nH]c3c(c2c1)CN(C(=S)NCc1ccccc1)CC3 | 0.9 | -37.6 | 2.4 | 1.4 | 0.5 | 3.0
COc1ccc(C(=O)Nc2ccccc2C(=O)N(Cc2ccco2)C(C(N)=O)C(C)C)cc1 (centres undefined) | -2.4 | -0.1 | 0.1 | -0.3 | -0.9 | 38.0*
CC(C)=CCc1c(O)cc2c(c1O)C(=O)CC(c1ccccc1)O2 (centres undefined) | · | 2.3 | -7.4 | -1.9 | 51.2* | 0.4
CCCCC(=O)Nc1ccccc1C(C)C | 5.5 | · | 11.7 | · | -3.3 | -0.1
O=C(CSc1nc2ccccc2s1)NCCOc1ccccc1 | 0.1 | 1.0 | 7.1 | 0.2 | 35.7 | -2.3
CCOC(=O)N/N=C/c1ccc(F)cc1F | -0.3 | 0.3 | 0.9 | 3.4 | 0.5 | -1.8
NC(=O)c1ccsc1NC(=O)COC(=O)Cc1ccccc1[N+](=O)[O-] | · | 1.2 | · | 1.8 | · | ·
Cc1oc2ccc(OC(=O)N3CCOCC3)cc2c1C(=O)OC(C)C | -2.1 | -1.3 | -4.1 | -0.1 | 47.1* | -1.4
CC1CCN(S(=O)(=O)c2ccc3c(c2)C(Cl)(Cl)C(=O)N3)CC1 | · | -0.9 | · | 0.3 | · | ·
COCCN=c1scc(-c2cccs2)n1/N=C(\C)c1ccco1 | -1.3 | 4.7 | 3.6 | 5.2 | 31.6 | 2.3
O=C(NCC1OCCc2ccccc21)c1cc(COc2c(F)cccc2F)on1 (centres undefined) | -13.2 | -3.7 | 8.0 | 3.8 | 4.3 | -4.7
CCOc1cc(S(=O)(=O)NCc2cccnc2)c(C)cc1C | 0.8 | -0.5 | -4.6 | 1.7 | 8.1 | 3.8
CCCCNc1c(-c2ccc(SC(C)CC)cc2)nc2cnccn12 (centres undefined) | · | -31.7 | 31.5* | 4.2 | 48.2* | ·
CC1=NN(C(N)=S)C(=O)C1N=Nc1ccc(C)cc1C (centres undefined) | 3.2 | · | 2.8 | · | 67.1* | 4.6
CCOC(=O)c1csc(NC(=O)CN2CCOCC2)n1 | 1.3 | 1.5 | 6.5 | 2.0 | 2.3 | -2.5
COc1ccc(S(=O)(=O)N/N=C\c2ccc([N+](=O)[O-])o2)c(OC)c1 | 6.1 | 0.3 | 3.8 | -1.1 | -5.8 | -0.3
